Calls of active or inactive are those of the source. The rule behind the calls is not given here.

Test [1] concerns SK-MEL. The test is described as follows: Cytotoxicity against human malignant melanoma cell line SK-MEL. It is filed as functional, cell-based. In outline: (§1)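 SK-MEL human malignant melanoma cells, 25,000 per well, were exposed to compound solutions for 72 h. Viable cells were counted by neutral red uptake: cells were washed with saline, incubated 1.5 h in 0.17% neutral red in serum-free RPMI, then washed again to remove extracellular dye.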

The species entered for test [2] is Homo sapiens. The test is described as follows: In vitro concentration required to inhibit classical pathway complement induced hemolysis in human. It is filed as functional. In outline:
(§2)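 Classical pathway complement inhibition was tested in vitro; IC50 values are means of three experiments with standard deviation.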

A short description of test [3]: In vitro therapeutic index (IC50 cytotoxicity/ IC50 complement inhibition) was determined. It is filed as functional.
The species named for test [4] is Homo sapiens. The test is described as follows: In vitro concentration required to inhibit classical pathway complement induced hemolysis in human; NA= not active. Format: functional. Put shortly: as §2
In test [5] the test system is SK-MEL. Nature of the test: Cytotoxicity against human malignant melanoma cell line SK-MEL; NA= not active. Format: functional, cell-based. In outline: as §1
The nature of test [6]: In vitro therapeutic index (IC50 cytotoxicity/ IC50 complement inhibition) was determined; ND=not active. It is filed as functional.

As to `CC1(C)C2CCC(Cc3cccc(C(=O)O)c3)C[C@@]2(C)CC[C@@H]1O` (single isomer, unassigned), the IC50 (usually the concentration at which inhibition is half-maximal) turned out to be 333 µM in the test with SK-MEL [1] and 601 µM in the test listed under Homo sapiens [2]. In test [3], this compound gave a TI of 0.6.
Turning to `COc1ccc(CO[C@H]2CC[C@]3(C)CC(Cc4cccc(C(=O)O)c4)CCC3C2(C)C)cc1` (single isomer, unassigned), the values for the IC50 with SK-MEL [1] and in the test listed under Homo sapiens [2] were 180 µM and 488 µM, respectively. Also, the TI in test [3] is 0.4.
Regarding `CC1(C)C2CCC[C@H](/C=C/c3ccc(C(=O)O)cc3)[C@@]2(C)CC[C@@H]1O` (stereo partly specified), the 50% inhibitory concentration (IC50) in the test with SK-MEL [1] stood at 380 µM; in the test listed under Homo sapiens [2] it was 623 µM. This compound also came in with a TI in test [3] of 0.6.
For `COc1ccc(CO[C@H]2CC[C@]3(C)C[C@H](Cc4ccccc4C(=O)O)CCC3C2(C)C)cc1` (stereo partly specified), the IC50 was 166 µM in the test with SK-MEL [1] and “Not Active” in the test listed under Homo sapiens [4].
On to `CC1(C)C2CCC[C@H](/C=C/c3cccc(C(=O)O)c3)[C@@]2(C)CC[C@@H]1O` (stereo partly specified), for which the results for the IC50 in the test on SK-MEL [1] and in the test listed under Homo sapiens [2] were 269 µM and 550 µM, respectively. This compound came in with a TI in test [3] of 0.5.
In the case of `CC1(C)C2CCC[C@H](/C=C/c3ccccc3C#N)[C@@]2(C)CC[C@@H]1O` (stereo partly specified), the 50% inhibitory concentration (IC50) in the test with SK-MEL [1] was 155 µM; in the test listed under Homo sapiens [4], “Not Active”.
As for `CC1(C)C2CC[C@@H](Cc3ccccc3C(=O)O)C[C@@]2(C)CC[C@@H]1O` (stereo partly specified), the figures for the IC50 with SK-MEL [1] and in the test listed under Homo sapiens [2] were 484 µM and 616 µM, respectively. This compound also returned a TI in test [3] of 0.8.
`COC(=O)c1ccc(/C=C/[C@H]2CCCC3C(C)(C)[C@@H](O)CC[C@@]32C)cc1` (stereo partly specified): the half-inhibitory concentration (IC50) entry in the test filed under Homo sapiens [4] and with SK-MEL [5] was “Not Active” each time.
In the case of `CC1(C)C2CCC(Cc3ccc(C(=O)O)cc3)C[C@@]2(C)CC[C@@H]1O` (single isomer, unassigned), the IC50 in the test with SK-MEL [1] amounted to 378 µM; in the test listed under Homo sapiens [2] it was 610 µM. This compound returned a TI in test [3] of 0.6.
In the case of `COc1ccc(CO[C@H]2CC[C@]3(C)CC(Cc4ccc(C(=O)O)cc4)CCC3C2(C)C)cc1` (single isomer, unassigned), the half-inhibitory concentration (IC50) with SK-MEL [1] was 200 µM; in the test filed under Homo sapiens [4] it was “Not Active”. The TI entry in test [6] was “inactive”.
Regarding `CC1(C)CC[C@]2(C(=O)O)CC[C@]3(C)C(=CC[C@@H]4[C@@]5(C)CC[C@H](O)C(C)(C)[C@@H]5CC[C@]43C)[C@@H]2C1` [OLEANOLIC_ACID], the TI in test [3] amounted to 1.55.
`CC1(C)C2CCC[C@H](/C=C/c3ccccc3C(=O)O)[C@@]2(C)CC[C@@H]1O` (stereo partly specified): the figures for the half-maximal inhibitory concentration (IC50) in the test with SK-MEL [1] and in the test filed under Homo sapiens [2] were 380 µM and 633 µM, respectively. In test [3], this compound yielded a TI of 0.6.

(Values after ChEMBL document CHEMBL1134105, “Enantioselective synthesis and complement inhibitory assay of A/B-ring partial analogues of oleanolic acid” (Bioorg Med Chem Lett, 2001).)
